Data on nine molecules can be found in the M2OR odorant receptor database.

What all share (settings): stereoisomer not certain
For one assay, the target named is T1, OR2L13 (Homo sapiens) (UniProt Q8N349).
T1 sequence (whole entry): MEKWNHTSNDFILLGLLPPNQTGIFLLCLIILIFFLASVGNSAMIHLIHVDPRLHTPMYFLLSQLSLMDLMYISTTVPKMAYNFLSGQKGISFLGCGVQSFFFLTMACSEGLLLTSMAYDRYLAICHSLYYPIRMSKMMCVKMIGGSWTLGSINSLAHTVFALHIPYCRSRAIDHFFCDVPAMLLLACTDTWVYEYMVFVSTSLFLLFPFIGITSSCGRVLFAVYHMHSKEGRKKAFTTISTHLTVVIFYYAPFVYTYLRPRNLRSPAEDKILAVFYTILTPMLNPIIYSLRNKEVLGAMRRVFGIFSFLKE
In a few lines:
(§1)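 Assay methods differ from source to source, frequently being transient luciferase assays in mammalian cell lines. For each receptor–molecule pair, the label responsive (active) applies when the original authors judged the measured signal statistically different from baseline, and non-responsive (inactive) applies otherwise.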

A further assay deals with T2, OR2H2 (Homo sapiens) (UniProt O95918).
T2 sequence (whole entry): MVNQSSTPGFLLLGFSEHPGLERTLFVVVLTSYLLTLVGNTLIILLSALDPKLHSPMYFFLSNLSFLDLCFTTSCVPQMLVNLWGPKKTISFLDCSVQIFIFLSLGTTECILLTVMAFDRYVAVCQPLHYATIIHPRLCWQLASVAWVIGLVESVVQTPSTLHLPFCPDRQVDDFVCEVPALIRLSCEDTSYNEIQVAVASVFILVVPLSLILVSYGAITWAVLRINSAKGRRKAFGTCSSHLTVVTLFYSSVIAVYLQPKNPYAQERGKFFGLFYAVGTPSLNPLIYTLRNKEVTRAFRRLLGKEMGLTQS
In short, it runs like this:
as §1

The target in a further assay is T3, OR2J3 (Homo sapiens) (UniProt O76001).
T3 sequence (whole entry): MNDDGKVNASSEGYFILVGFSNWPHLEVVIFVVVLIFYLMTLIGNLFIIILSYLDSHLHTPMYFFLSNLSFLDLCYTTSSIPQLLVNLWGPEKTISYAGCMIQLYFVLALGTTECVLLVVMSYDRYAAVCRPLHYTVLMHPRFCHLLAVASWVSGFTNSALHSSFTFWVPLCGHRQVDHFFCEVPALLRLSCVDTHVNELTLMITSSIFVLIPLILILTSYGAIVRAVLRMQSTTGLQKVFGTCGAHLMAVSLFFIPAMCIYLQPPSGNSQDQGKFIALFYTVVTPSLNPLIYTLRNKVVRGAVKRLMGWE
In short, it runs like this: as §1

The test system of assay [1] is OR2J3. In short, it runs like this: as §1
Target sequence in this assay (as listed by the source): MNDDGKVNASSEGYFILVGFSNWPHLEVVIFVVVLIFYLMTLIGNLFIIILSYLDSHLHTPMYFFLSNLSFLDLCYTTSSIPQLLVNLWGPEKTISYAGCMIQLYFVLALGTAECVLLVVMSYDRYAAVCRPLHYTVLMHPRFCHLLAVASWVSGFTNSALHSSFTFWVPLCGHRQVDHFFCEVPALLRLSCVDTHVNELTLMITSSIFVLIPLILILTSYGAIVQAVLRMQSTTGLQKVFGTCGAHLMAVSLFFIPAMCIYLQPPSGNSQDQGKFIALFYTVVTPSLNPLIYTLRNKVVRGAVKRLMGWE
In assay [2] the test system is OR2J3. In short, it runs like this:
as §1
Target sequence in this assay (as listed by the source): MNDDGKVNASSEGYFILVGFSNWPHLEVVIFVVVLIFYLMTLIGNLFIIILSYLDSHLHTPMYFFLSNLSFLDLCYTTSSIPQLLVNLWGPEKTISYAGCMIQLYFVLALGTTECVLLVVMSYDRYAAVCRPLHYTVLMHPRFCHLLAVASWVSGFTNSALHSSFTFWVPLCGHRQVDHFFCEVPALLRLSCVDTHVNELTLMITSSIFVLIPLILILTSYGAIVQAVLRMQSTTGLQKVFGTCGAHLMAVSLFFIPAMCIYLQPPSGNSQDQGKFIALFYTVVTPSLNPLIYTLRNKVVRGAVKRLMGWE
The source holds these as a separate data set.

The test system of assay [3] is OR2J3. In a few lines:
as §1
Target sequence in this assay (as listed by the source): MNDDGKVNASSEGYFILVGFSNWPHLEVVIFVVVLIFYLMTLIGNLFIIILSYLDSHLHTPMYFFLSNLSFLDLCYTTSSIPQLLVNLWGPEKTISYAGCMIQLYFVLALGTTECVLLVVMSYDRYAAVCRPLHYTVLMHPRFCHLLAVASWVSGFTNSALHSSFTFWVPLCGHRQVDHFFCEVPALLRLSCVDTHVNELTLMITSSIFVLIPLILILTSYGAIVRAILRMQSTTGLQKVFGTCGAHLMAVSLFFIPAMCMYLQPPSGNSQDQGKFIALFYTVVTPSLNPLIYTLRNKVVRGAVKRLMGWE
This is another data set of the same source.

In assay [4] the test system is OR2J3. In a few lines:
as §1
Target sequence in this assay (as listed by the source): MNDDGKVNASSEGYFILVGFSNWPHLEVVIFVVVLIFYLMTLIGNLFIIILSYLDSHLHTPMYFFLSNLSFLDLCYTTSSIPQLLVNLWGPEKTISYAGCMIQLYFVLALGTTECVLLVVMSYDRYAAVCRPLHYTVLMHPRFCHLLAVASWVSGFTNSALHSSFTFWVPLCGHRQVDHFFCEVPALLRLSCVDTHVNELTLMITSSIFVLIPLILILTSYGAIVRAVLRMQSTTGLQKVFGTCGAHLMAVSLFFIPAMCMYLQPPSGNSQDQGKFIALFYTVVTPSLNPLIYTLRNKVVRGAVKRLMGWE
The source holds these as a separate data set.

The target of the next assay is T4, OR2J2 (Homo sapiens) (UniProt O76002).
T4 sequence (whole entry): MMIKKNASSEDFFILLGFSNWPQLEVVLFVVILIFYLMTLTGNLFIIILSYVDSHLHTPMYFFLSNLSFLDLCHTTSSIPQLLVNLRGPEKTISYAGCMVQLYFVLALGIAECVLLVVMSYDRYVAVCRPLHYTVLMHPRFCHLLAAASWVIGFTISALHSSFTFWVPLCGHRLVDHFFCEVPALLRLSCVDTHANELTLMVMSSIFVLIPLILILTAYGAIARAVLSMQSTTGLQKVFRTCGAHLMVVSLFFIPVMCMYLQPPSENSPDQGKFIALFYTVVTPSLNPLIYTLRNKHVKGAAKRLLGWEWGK
In short, it runs like this: as §1

Another assay addresses OR2H1 (Homo sapiens) (UniProt Q9GZK4). In a few lines: as §1
Another assay relates to OR2H2. In short, it runs like this: as §1
Sequence of OR2H2 (as listed by the source): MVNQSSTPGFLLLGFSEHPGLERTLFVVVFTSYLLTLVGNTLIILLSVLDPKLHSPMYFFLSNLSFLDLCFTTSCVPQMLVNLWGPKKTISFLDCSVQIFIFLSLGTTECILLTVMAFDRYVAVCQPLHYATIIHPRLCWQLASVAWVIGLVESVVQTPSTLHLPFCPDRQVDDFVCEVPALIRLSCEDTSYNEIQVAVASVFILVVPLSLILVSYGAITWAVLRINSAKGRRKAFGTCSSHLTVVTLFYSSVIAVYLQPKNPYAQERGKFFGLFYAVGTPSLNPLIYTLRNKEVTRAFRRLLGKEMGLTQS
A further assay addresses OR2J1 (Homo sapiens) (UniProt Q9GZK6). In a few lines:
as §1

A further assay has as its system OR2J1 L14I V182A. In a few lines:
as §1

For assay [5], the system named is OR2J2. In short, it runs like this:
as §1
Target sequence in this assay (as listed by the source): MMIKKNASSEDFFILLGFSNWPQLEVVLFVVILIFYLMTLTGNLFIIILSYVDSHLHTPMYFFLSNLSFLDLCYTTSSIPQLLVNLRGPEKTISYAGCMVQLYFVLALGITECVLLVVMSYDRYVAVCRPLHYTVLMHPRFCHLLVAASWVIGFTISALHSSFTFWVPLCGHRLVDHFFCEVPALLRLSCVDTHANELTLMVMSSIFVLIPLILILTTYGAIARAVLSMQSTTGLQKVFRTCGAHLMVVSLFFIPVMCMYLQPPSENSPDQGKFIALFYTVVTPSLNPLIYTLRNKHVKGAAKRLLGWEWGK

Another assay concerns the target OR2K2 (Homo sapiens) (UniProt Q8NGT1). In short, it runs like this:
as §1

The next assay deals with OR2L2 (Homo sapiens) (UniProt Q8NH16). In a few lines:
as §1

The target of the next assay is OR2L3 (Homo sapiens) (UniProt Q8NG85). In short, it runs like this:
as §1

A further assay deals with OR2L5 (Homo sapiens) (UniProt Q8NG80). In short, it runs like this:
as §1

In the next assay the target is OR2L8 (Homo sapiens) (UniProt Q8NGY9). In short, it runs like this: as §1
Sequence of OR2L8 (Homo sapiens) (Q8NGY9 whole entry): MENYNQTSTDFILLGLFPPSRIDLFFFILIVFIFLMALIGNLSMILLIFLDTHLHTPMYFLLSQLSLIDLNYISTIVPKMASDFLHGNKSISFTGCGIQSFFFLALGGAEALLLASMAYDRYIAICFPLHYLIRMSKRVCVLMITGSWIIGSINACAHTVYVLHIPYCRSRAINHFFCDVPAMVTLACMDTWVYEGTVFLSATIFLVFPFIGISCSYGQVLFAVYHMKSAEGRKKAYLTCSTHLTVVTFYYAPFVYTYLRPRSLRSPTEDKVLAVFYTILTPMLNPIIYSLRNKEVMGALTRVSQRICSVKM
Another assay deals with OR2M2 (Homo sapiens) (UniProt Q96R28). In short, it runs like this: as §1
Sequence of OR2M2 (Homo sapiens) (Q96R28 whole entry): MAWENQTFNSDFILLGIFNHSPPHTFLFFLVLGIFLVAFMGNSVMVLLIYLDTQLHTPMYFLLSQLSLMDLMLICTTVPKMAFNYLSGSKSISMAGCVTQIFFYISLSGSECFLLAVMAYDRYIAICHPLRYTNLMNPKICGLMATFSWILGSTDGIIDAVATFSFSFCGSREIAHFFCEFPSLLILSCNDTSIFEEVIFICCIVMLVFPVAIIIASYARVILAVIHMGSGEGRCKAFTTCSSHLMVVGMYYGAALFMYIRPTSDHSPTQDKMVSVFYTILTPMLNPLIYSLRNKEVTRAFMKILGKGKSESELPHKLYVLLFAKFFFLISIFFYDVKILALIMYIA
The subject of assay [6] is OR2J2. In short, it runs like this:
as §1
Target sequence in this assay (as listed by the source): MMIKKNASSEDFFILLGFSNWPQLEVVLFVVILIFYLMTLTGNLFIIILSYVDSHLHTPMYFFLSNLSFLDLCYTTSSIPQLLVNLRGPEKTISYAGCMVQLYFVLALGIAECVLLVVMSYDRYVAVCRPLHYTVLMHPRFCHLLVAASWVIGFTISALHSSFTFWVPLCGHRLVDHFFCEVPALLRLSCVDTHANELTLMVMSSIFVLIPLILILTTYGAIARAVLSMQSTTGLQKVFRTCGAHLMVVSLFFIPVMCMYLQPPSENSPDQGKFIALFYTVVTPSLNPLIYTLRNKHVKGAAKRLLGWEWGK
This is another data set of the same source.

Sequence of OR2H1 (Homo sapiens) (Q9GZK4 whole entry): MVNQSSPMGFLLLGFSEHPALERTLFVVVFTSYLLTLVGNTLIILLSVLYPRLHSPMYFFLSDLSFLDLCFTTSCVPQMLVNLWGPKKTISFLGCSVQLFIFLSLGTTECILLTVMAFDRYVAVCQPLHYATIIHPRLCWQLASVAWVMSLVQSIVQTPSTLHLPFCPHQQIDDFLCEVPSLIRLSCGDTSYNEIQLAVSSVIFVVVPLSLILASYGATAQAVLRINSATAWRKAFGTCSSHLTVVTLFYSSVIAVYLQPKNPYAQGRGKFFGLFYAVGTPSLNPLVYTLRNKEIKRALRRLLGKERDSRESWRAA
Sequence of OR2J1 (Homo sapiens) (Q9GZK6 whole entry): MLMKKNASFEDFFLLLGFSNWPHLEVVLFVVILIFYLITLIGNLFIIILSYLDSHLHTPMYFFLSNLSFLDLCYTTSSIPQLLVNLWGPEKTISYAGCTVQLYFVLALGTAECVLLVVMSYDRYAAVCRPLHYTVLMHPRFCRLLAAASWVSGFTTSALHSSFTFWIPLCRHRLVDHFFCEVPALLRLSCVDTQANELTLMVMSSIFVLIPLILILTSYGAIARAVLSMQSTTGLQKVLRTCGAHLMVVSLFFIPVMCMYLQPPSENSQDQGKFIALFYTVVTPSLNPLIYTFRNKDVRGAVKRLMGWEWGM
Sequence of OR2L5 (Homo sapiens) (Q8NG80 whole entry): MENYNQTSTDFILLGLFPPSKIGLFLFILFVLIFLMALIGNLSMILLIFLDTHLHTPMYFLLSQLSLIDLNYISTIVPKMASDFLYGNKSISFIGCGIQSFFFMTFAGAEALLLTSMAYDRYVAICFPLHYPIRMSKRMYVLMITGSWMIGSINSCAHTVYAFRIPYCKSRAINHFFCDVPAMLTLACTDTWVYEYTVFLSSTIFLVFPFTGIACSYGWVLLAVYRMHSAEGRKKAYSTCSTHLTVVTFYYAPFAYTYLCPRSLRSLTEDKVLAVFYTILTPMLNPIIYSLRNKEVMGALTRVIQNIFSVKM
Sequence of OR2K2 (Homo sapiens) (Q8NGT1 whole entry): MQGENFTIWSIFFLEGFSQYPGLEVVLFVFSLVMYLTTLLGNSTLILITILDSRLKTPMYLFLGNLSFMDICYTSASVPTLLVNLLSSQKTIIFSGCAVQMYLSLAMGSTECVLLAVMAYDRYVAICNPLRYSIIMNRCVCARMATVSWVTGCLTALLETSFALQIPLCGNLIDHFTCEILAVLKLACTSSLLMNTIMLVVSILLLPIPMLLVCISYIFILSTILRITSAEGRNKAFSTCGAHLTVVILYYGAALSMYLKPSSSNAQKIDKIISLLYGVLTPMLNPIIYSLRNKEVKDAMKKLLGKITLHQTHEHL
Sequence of OR2L3 (Homo sapiens) (Q8NG85 whole entry): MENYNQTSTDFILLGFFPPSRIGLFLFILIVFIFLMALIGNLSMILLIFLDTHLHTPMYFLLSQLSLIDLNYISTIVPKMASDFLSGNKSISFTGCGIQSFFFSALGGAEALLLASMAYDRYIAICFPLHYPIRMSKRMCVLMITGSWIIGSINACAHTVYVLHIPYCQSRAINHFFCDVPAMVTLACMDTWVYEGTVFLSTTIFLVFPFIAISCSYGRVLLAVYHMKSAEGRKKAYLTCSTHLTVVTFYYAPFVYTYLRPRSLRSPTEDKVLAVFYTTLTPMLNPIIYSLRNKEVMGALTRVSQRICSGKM
Sequence of OR2L2 (Homo sapiens) (Q8NH16 whole entry): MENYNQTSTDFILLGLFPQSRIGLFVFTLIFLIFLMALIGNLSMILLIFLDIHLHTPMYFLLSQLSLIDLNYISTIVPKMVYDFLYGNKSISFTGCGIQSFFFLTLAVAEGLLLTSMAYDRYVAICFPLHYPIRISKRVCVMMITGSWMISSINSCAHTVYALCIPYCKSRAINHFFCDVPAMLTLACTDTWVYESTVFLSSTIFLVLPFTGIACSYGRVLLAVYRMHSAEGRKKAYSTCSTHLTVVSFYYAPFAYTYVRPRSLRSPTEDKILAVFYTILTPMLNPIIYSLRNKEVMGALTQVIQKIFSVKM

Regarding `Cc1cccc(C)c1`, the “odorant receptor agonist call” value in the assay with OR2L13 (Homo sapiens) is “inactive”.
Consider `O=CC=Cc1ccccc1`, for which the “odorant receptor agonist call” value in the assay with OR2H2 (Homo sapiens) was “inactive”. Also, the “odorant receptor agonist call” value with OR2J3 (Homo sapiens), in the assay on OR2J3 [1], in the assay on OR2J3 [2], with OR2J3 [3] and in the assay on OR2J3 [4] was “active” each time.
As to `CCC1CCC(=O)O1` (stereo not given), the “odorant receptor agonist call” value in the assay with OR2J2 (Homo sapiens) is “inactive”.
On to `C=CCc1ccccc1`, for which the “odorant receptor agonist call” value with OR2J2 (Homo sapiens) is “inactive”.
Regarding `C=CCOC(=O)Cc1ccccc1`, the “odorant receptor agonist call” value with OR2H1 (Homo sapiens), in the assay with OR2H2 (Homo sapiens), in the assay on OR2H2, with OR2J1 (Homo sapiens), with OR2J1 L14I V182A and in the assay with OR2J2 (Homo sapiens) was “inactive” each time. Further, the “odorant receptor agonist call” value in the assay with OR2J2 [5], in the assay with OR2J3 (Homo sapiens), in the assay on OR2J3 [3], with OR2K2 (Homo sapiens), with OR2L13 (Homo sapiens) and with OR2L2 (Homo sapiens) was “inactive” each time. The “odorant receptor agonist call” value in the assay with OR2L3 (Homo sapiens), with OR2L5 (Homo sapiens), in the assay with OR2L8 (Homo sapiens) and in the assay with OR2M2 (Homo sapiens) was “inactive” throughout.
Turning to `O=c1cc(O)c2ccccc2o1`, the “odorant receptor agonist call” value in the assay with OR2J2 (Homo sapiens) is “inactive”.
With `CCCCOC(=O)c1ccccc1N`, the “odorant receptor agonist call” value with OR2J2 [6] and in the assay with OR2J2 [5] was “active” throughout.
For `COc1ccc(C=O)cc1`, in the assay with OR2L13 (Homo sapiens), the “odorant receptor agonist call” value is “inactive”.
Turning to `Cc1c([N+](=O)[O-])c(C)c([N+](=O)[O-])c(C(C)(C)C)c1[N+](=O)[O-]`, the “odorant receptor agonist call” value with OR2H1 (Homo sapiens), with OR2H2 (Homo sapiens), with OR2J1 (Homo sapiens), with OR2J2 (Homo sapiens), with OR2K2 (Homo sapiens) and with OR2L13 (Homo sapiens) was “inactive” each time. Further, the “odorant receptor agonist call” value in the assay with OR2L3 (Homo sapiens), with OR2L5 (Homo sapiens), with OR2L8 (Homo sapiens) and in the assay with OR2M2 (Homo sapiens) was “inactive” in each case. Also, the “odorant receptor agonist call” value in the assay with OR2J3 (Homo sapiens) was “active”.
